PubChem BioAssay AID489030 (Sanford-Burnham Center for Chemical Genomics, 2010)
Several values for one entry are separate records, joined by “and”; a condition that tells them apart may be missing. Identical values can stand only once. In all, about 330,000 compounds went through this assay and about 2,400 (0.73%) were called active. The calls were made as follows: active = inhibition of at least 40% at 20 µM; inactive = the rest. For the sample, actives were picked, then their nearest neighbours and some compounds at random.

Each compound was assayed against Apoptotic protease-activating factor 1 (Homo sapiens) (UniProt O14727) (assay: inhibitors of human Apaf-1 apoptosome, primary screen, biochemical, DEVD-Rh110 fluorescence, uHTS (AID 489030;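 also: plate controls were DMSO wells for no effect and DEVD-CHO caspase inhibitor wells for full effect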)). Conditions: reconstituted apoptosome caspase-3 activity, at 20 µM, active compounds read high.
Procedure, shortened: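 System: reconstituted apoptosome with Apaf-1, cytochrome c, caspase-9, procaspase-3, dATP; Signal: Rh110 fluorescence intensity; Schedule: 30 min compound preincubation, 50 min activation, room temperature; Reagent: cytochrome c trigger plus (Z-DEVD)2-Rh110 caspase-3 substrate.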

Apoptotic protease-activating factor 1 (Homo sapiens), sequence (O14727 whole entry, looked up): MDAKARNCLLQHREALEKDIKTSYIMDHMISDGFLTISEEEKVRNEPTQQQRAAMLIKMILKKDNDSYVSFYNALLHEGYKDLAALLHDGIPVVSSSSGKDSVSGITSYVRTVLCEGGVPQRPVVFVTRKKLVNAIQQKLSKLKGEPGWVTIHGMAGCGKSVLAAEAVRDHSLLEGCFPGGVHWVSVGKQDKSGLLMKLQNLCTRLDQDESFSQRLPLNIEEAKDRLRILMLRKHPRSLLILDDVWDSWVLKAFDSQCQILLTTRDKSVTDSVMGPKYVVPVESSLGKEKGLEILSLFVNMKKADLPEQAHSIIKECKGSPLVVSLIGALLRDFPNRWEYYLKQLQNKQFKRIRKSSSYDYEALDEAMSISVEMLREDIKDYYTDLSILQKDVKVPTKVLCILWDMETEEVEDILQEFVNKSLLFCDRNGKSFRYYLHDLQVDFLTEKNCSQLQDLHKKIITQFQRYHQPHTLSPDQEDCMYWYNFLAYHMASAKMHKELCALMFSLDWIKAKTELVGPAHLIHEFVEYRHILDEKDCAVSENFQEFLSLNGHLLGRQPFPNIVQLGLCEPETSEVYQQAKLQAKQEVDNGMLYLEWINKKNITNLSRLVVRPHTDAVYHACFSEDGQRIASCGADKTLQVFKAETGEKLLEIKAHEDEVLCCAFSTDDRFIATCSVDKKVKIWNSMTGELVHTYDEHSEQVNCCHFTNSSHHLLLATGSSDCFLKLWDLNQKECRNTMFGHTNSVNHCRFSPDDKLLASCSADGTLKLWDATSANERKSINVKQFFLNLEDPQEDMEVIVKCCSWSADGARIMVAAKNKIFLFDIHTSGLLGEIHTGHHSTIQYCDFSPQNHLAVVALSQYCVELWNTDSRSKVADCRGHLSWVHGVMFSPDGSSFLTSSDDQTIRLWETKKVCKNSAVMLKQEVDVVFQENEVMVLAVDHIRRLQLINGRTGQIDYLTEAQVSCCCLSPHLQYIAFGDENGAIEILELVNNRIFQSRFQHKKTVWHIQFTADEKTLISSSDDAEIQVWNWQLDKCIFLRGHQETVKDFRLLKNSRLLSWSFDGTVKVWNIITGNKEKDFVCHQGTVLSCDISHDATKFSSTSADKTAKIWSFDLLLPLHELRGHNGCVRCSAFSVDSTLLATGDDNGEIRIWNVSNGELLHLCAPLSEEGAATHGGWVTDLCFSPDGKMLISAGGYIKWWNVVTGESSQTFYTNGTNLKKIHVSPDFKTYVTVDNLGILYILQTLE

Row | Structure (SMILES) | inhibition
1 | CCC(=O)Nc1ccc2nn(-c3ccc(F)cc3)nc2c1 | 17.5% (inactive)
2 | CCOc1ccc(CNC(=O)C2CCCN(c3nnc(C)c4c(C)n(-c5ccccc5)nc34)C2)cc1 (stereo unspecified) | 23.8% (inactive)
3 | CN(C)CCOc1ccc(Cl)cc1C(C)(C)C | 4.15% (inactive)
4 | COc1nc(NC2CCCCC2)nc(N2CCCCCC2)n1 | 15.5% (inactive)
5 | CCCCN1C(=S)NC[C@@H]1C(C)CC (stereo partly specified) | 1.66% (inactive)
6 | O=C1C(Cl)=C(N2CCOCC2)C(=O)N1c1ccccc1 | -17.1% (inactive)
7 | C/C(=N\NC(=O)CNc1cccc2ccccc12)c1ccc(Br)s1 | 90.2% (active)
8 | CCc1nnc(SCc2cccc(F)c2)nc1CC | 14.3% (inactive)
9 | O=C(CCC(=O)OCC(F)(F)C(F)F)NCc1ccccc1 | -13% (inactive)
10 | Cc1nn(C)c(C)c1NS(=O)(=O)c1ccc(OC(F)(F)F)cc1 | -0.237% (inactive)
11 | C#CCOCCOCCOCCNc1nc(N2CCN(C(=O)CCCCCCCCCCNC(=O)Cn3cc(CCCCCN)nn3)CC2)nc(N2CCN(C(=O)CCCCCCCCCCNC(=O)[C@H](CO)n3cc(CCCSC)nn3)CC2)n1 | 60.7% (active)
12 | O=C1CN(C(=O)COC(=O)/C=C/c2ccc(F)cc2)c2ccccc2N1 | 5.3% (inactive)
13 | COC(=O)c1ccccc1NC(=O)CN(Cc1ccc(Cl)cc1)S(C)(=O)=O | -4.4% (inactive)
14 | CCCN1CCn2c3c(c4cc(Br)ccc42)CCCC31 (stereo unspecified) | 12.8% (inactive)
15 | Cn1c(SCC(=O)C(C)(C)C)nnc1-c1ccccn1 | -10.6% (inactive)
16 | CCC(CO)Oc1cc(NC(=O)c2ccc(Cl)cc2)c2ncn(C(C)C)c2c1 (stereo unspecified) | 11.6% (inactive)
17 | COc1ccc(Cl)cc1N(CC(=O)N/N=C/c1ccc(OCC(N)=O)cc1)S(C)(=O)=O | 9.06% (inactive)
18 | COC(=O)c1ccccc1NC(=O)CN(Cc1ccccc1)S(C)(=O)=O | -17.6% (inactive)
19 | C(=N/Nc1cc(N2CCOCC2)nc(N2CCOCC2)n1)/c1ccccc1 | 76.5% (active)
20 | CCCNC(=O)OC[C@H]1O[C@H](CCO/N=C/[C@@H](NS(=O)(=O)c2ccc(C)cc2)[C@H](C)/C=C/CC(=O)OC)C=C[C@@H]1Oc1ccc(OC)cc1 | 9.15% (inactive)
21 | CC(C)N(Cc1ccccc1)C(=O)COC(=O)c1ccccc1SCC(=O)N1CCCC1 | 1.56% (inactive)
22 | CC1=C(C(=O)OC(C)(C)C)C(c2ccc(Br)cc2)NC(=O)N1CCCC(=O)O (stereo unspecified) | -6.71% (inactive)
23 | CN1C(=O)/C(=C/c2ccco2)SC1=Nc1cccc(C(=O)O)c1 | 20% (inactive)
24 | C#CCOCCOCCOCCNc1nc(N2CCN(C(=O)CCCCCCCCCCNC(=O)[C@H]([C@@H](C)CC)n3cc(CCCCN=C(N)N)nn3)CC2)nc(N2CCN(C(=O)CCCCCCCCCCNC(=O)[C@H](CO)n3cc(CCCSC)nn3)CC2)n1 | 59.2% (active)

Row | Structure (SMILES) | inhibition
25 | O=C(NN1C(=O)C2C3C=CC(C4CC34)C2C1=O)c1ccc(Cl)cc1 (stereo unspecified) | 5.04% (inactive)
26 | C=CCn1c(P(C)(=O)O)nc2ccccc21 | 5.81% (inactive) and -0.524% (inactive)
27 | CCOC(=O)N1CCC(=NNC(N)=O)CC1 | 1.89% (inactive)
28 | O=C(N/N=C\c1cccnc1)c1cc(-c2ccccc2)nc2c(Cl)cccc12 | 40.1% (active)
29 | N#Cc1c(N2CCCCC2)nc(N)c2c(N)nc(SCC(=O)O)cc12 | 96% (active)
30 | O=C(CCCN1CCc2[nH]c3ccc(F)cc3c2C1)c1ccc(F)cc1 | 65% (active)
31 | NC[C@H](Cc1ccccc1)NCCc1cc(C(F)(F)F)cc(C(F)(F)F)c1 | 60.8% (active)
32 | CN(C)CCCN(C(=O)c1ccc(S(=O)(=O)N2CCCc3ccccc32)cc1)c1nc2ccc(F)cc2s1 | 23.6% (inactive)
33 | CN1CCN(CCCNC(=O)c2ccc(/C=C3\Oc4ccccc4N(Cc4ccc(Cl)cc4)C3=O)cc2)CC1 | 56.6% (active)
34 | Cc1ccc(S(=O)(=O)c2c(N)n(C)c3nc4ccccc4nc23)cc1 | -405% (inactive)
35 | Cc1cccc(C)c1NC(=O)CNC(=O)Cc1ccc(Br)cc1 | -1.64% (inactive)
36 | COc1ccccc1N=C1SC(C)CN1C(=O)C1CCC1 (stereo unspecified) | 3.12% (inactive)
37 | Cc1ccc2c(c1)C1CN(C)CCC1N2C(=S)Nc1ccc(OC(F)F)cc1 (stereo unspecified) | -7.03% (inactive)
38 | COc1ccc(S(=O)(=O)N2CCCCC2)cc1NC(=O)C1CC(=O)N(c2ccc3c(c2)OCCO3)C1 (stereo unspecified) | 18.5% (inactive)
39 | COc1ccc(C(CNC(=O)c2cc3c(s2)CCCC3)N2CCOCC2)cc1 (stereo unspecified) | 33.5% (inactive)
40 | COC(=O)c1ccc(N2CCOCC2)c(NC(=O)c2ccc(Br)o2)c1 | -17.7% (inactive)
41 | OCCN1CCOCCOCCN(CCO)CCN(CCO)CC1 | -5.95% (inactive)
42 | CC1=C(C(=O)OCc2ccccc2)C(c2ccc(C(F)(F)F)cc2)NC(=O)N1CCCCCC(=O)O (stereo unspecified) | 19.6% (inactive)
43 | COc1ccc(S(=O)(=O)N(C)C)cc1NC(=O)CSc1ncccn1 | -1.98% (inactive)
44 | Cc1cc(N=Nc2ccc3ccccc3c2)ccc1O | 4.6% (inactive)
45 | Cn1c(=O)c2c(nc(N3CCOCC3)n2CCNC2=NCCC2)n(C)c1=O | 9.61% (inactive)
46 | CCCC[C@@H]1CN=C(N)N1CCc1cc(C(F)(F)F)cc(C(F)(F)F)c1 | 52.3% (active)
47 | COc1ccc(C2=NOC3(CC(=O)N(c4ccc(Cl)cc4)C3=O)C2)c(OC)c1 (stereo unspecified) | 5.23% (inactive)
48 | CN(C)CCCN(Cc1cc2cc3c(cc2[nH]c1=O)OCCO3)C(=O)NC1CCCCC1 | 2.55% (inactive)

Row | Structure (SMILES) | inhibition
49 | O=C(O)c1ccc(NC(=O)c2ccc(COc3ccc(Cl)cc3)o2)cc1 | 3.81% (inactive)
50 | C[C@@H](CN1CCC[C@H]1CN1C(N)=NC[C@@H]1Cc1ccccc1)N1C[C@@H](Cc2ccccc2)N(CCCC2CCCC2)C1=N | 70.9% (active)
51 | CC(=O)N(C1=C(Cl)C(=O)c2ccccc2C1=O)c1ccc(C(=O)O)cc1 | 89% (active)
52 | CCOC(=O)c1ccc(NC(=O)c2c(NCc3ccccc3)[nH]c(=O)[nH]c2=O)cc1 | 3.08% (inactive)
53 | Nc1nc(NCC(=O)O)nc(N2CCCCCC2)c1[N+](=O)[O-] | -0.54% (inactive)
54 | Clc1ccc(C2=CSC3=Nc4cccc5cccc(c45)N23)cc1 | 90% (active)
55 | COc1ccc(/C=C/c2c(-c3cccc(C)c3)oc3ccc(-c4ccc5c(c4)OCO5)cc23)cc1 | -2.24% (inactive)
56 | CCCS(=O)(=O)C(=C1Nc2ccccc2N1)S(=O)(=O)CCC | 8.61% (inactive)
57 | CCOC(=O)N1CCC(NC(=O)CCc2ccccc2)CC1 | -3.62% (inactive)
58 | COc1ccc(NC(=O)CN(C)S(=O)(=O)c2ccccc2)cc1OC | -3.33% (inactive)
59 | CCNC(=O)COC(=O)CCNC(=O)c1cccc(C)c1 | -4.69% (inactive)
60 | O=C(CCC(=O)c1ccccc1)NCc1cccc(C(F)(F)F)c1 | 6.79% (inactive)
61 | CN(C(=O)CN1C(=O)CCSc2ccc(S(=O)(=O)N3CCCC3)cc21)c1ccccc1 | -2.73% (inactive)
62 | O=C1CCNCCN1[C@H](CO)Cc1ccccc1 | -9.83% (inactive)
63 | COC(=O)CN1C(C)=Nc2ccc(Br)cc2C1c1ccccc1 (stereo unspecified) | 4.57% (inactive)
64 | CCOC(=O)CN1CCC(c2ccccc2)CC1 | -14.9% (inactive)
65 | N#CCc1c(C#N)c(N)nc(N2CCCC2)c1C#N | -2.29% (inactive)
66 | C=CCC[C@H](Cc1ccc(F)cc1)C(=O)OC[C@@H](Cc1c[nH]c2ccccc12)NC(=O)[C@H](CC=C)CC(=O)N[C@H](CO)Cc1ccccc1 | 1.18% (inactive)
67 | CC(C)CC[n+]1ccn(C2=C([O-])c3ccccc3C(=O)/C2=N\S(=O)(=O)c2ccccc2)c1 | 55.3% (active)
68 | N=c1ccn(CC(=O)NC(N)=O)c2ccccc12 | -8.89% (inactive)
69 | Cn1c(=O)n(C)c2cc(NS(=O)(=O)c3ccc(F)cc3)ccc21 | 1.91% (inactive)
70 | COC(=O)[C@@H](Cc1ccccc1)NC(=O)NCCc1ccccc1 | -5.88% (inactive)
71 | CCCCNC(=O)C(C)N(CCN(C)C)C(=O)CCCCCN1C(=O)NC(c2ccc(Cl)cc2)C(C(=O)OCc2ccccc2)=C1C (stereo unspecified) | 67.1% (active)
72 | COC(=O)c1ccc(NC(=O)c2cc3c(CO)cnc(C)c3oc2=Nc2cccc(C(N)=O)c2)cc1 | -28.9% (inactive)

Row | Structure (SMILES) | inhibition
73 | Cc1cccc(OCC(=O)NC2CC(C)(C)NC(C)(C)C2)c1 | 0.115% (inactive)
74 | OCCn1c(-c2ccccc2)csc1=Nc1ccccc1 | 16.7% (inactive)
75 | Nc1nnnn1/N=C/c1cccc(Br)c1 | 8.14% (inactive)
76 | CCOC(=O)C1Sc2[nH]c(=O)sc2C(c2ccc(Cl)cc2)C1C(=O)OCC (stereo unspecified) | 2.05% (inactive)
77 | COc1ccc(C2=NS(=O)(=O)N(C)C(C(=O)NC(C)c3ccccc3)=C2)cc1 (stereo unspecified) | 1.57% (inactive)
78 | CC(=O)N1N=C(c2ccncc2)OC1(Cc1ccccc1)Cc1ccccc1 | 3.9% (inactive)
79 | CCOc1ccc(N2CC(C(=O)NCc3ccccn3)CC2=O)cc1 (stereo unspecified) | 1.44% (inactive)
80 | CCOc1ccc(N(CC(=O)NCCc2ccc(OC)cc2)S(C)(=O)=O)cc1 | 5.5% (inactive)
81 | Cc1nn2c(NCCN(C)C)c3c(nc2c1-c1ccccc1)CCC3 | 1.66% (inactive)
82 | COCCNC(=O)Nc1ccc2nc(-c3ccco3)c(-c3ccco3)nc2c1 | 64.8% (active)
83 | CCc1nc(C)ccc1OCC(=O)N(CC)CC | -18.1% (inactive)
84 | COc1ccc(-c2cc(C(=O)N/N=C/c3cccnc3)c3ccccc3n2)c(OC)c1 | 4.65% (inactive)
85 | O=C(COc1ccccc1[N+](=O)[O-])N/N=C/c1ccc[nH]1 | -17.6% (inactive)
86 | Cc1ccc2nc(N3CCN(C(=O)c4ccco4)CC3)sc2c1 | 41.9% (active)
87 | COc1cc(/C=N/NC(=O)c2ccoc2C)ccc1OCCN1CCCCC1 | 10.2% (inactive)
88 | Cc1ccc(OCCNC(=O)CCNS(=O)(=O)c2ccc(Br)cc2)cc1 | 11.6% (inactive)
89 | COCCNc1nc(-n2nc(C)cc2C)nc2sc3c(c12)CCCC3 | 8.1% (inactive)
90 | O=C(CO/N=C/c1ccccc1OC(F)F)NC1CCCC1 | 0.277% (inactive)
91 | CN(C)/C(CN1CCCCC1)=C1\N=C(c2ccccc2)OC1=O | -0.998% (inactive)
92 | COc1ccc(/C=N/Nc2cc(N3CCOCC3)nc(C)n2)c(OC)c1 | 0.02% (inactive)
93 | COc1cccc(NC(=O)CSc2nccn(-c3ccc4c(c3)OCCO4)c2=O)c1 | 5.15% (inactive)
94 | CN(Cc1ccccc1)C(=O)c1ccc(NC2=NC3CS(=O)(=O)CC3S2)cc1 (stereo unspecified) | -0.97% (inactive)
95 | CC(C)[C@@H](NC(=O)OC(C)(C)C)C(=O)NCC1CCC(C(=O)N[C@@H](Cc2ccccc2)C(=O)O)CC1 (stereo partly specified) | 2.34% (inactive)
96 | COc1ccc(S(=O)(=O)/N=C2\C=C(NS(=O)(=O)c3ccccc3)C(=O)c3ccccc32)cc1 | 79.2% (active)
